From PubChem
CHT inh: human CHT choline transport inhibition. B-score at 10 µM. hit rate 0.86% among 310,000. AID 488975. Q9GZV3. CHT-expressing cells, membrane potential dye, choline response; stronger effect = lower value;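 active = B-score over 3 SD under the library average, and starting fluorescence ratio not unusually high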;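 also: choline stimulus applied at its EC90 after an EC20 pre-addition; B-score computed on integrated fluorescence ratio after choline addition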
Target sequence (Q9GZV3 whole entry, looked up): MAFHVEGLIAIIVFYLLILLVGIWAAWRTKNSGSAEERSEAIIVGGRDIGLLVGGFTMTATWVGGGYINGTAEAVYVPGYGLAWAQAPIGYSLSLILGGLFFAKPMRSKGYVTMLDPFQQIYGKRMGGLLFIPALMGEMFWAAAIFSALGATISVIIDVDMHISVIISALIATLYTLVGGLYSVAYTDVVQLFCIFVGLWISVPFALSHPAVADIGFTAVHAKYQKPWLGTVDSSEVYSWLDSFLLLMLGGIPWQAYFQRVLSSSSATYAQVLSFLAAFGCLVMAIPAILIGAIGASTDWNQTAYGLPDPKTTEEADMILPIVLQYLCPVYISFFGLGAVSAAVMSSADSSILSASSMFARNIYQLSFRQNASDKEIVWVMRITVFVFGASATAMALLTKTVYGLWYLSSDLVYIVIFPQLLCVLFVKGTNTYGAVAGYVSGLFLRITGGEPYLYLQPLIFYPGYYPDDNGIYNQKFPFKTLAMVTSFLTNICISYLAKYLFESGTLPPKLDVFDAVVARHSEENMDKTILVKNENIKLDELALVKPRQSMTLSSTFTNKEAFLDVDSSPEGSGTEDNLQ
CHT PAM: allosteric activators of human choline transporter CHT. Q9GZV3. AID 488977. B-score at 10 µM. hit rate 0.49% among 310,000. CHT-expressing cells, membrane potential dye, choline EC20; stronger effect = higher value; LV-AA mutant CHT in HEK293 cells;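 active = initial fluorescence not abnormally high and integrated response B-score, plate-corrected, over 3 SD above library mean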
T cruzi repl: blocks replication of Trypanosoma cruzi; inhibition, % (no concentration beside the values); T. cruzi beta-gal in NIH3T3, luminescence, 90 h; hit rate 1.4% among 300,000; AID 1885;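 active = mean inhibition across valid replicates above about 55%, limit read from the data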;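 also: signal also drops with host cell toxicity which is not excluded here; 0% = plate median of DMSO wells and 100% = zero luminescence signal; higher percent means less beta-gal luminescence so fewer parasites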
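compound dosing = single 50 nL compound addition per well in DMSO | material = NIH/3T3 host cells with β-galactosidase reporter T. cruzi | input = 5,000 host fibroblasts per well | timing = ≥90 h infection period, 3 h prior cell attachment | read-out basis = percent inhibition of parasite-derived β-gal signal | detection = GalScreen β-gal luminescence, detergent lysis, 60 min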
PolyA inhibitor: yeast polyadenylation inhibition | S. cerevisiae SKY197-pL101 polyadenylation reporter, beta-gal luminescence; efflux-impaired pdr1/pdr3 knockout yeast; score 100 = 6 SD above DMSO | activity score, % at 12 µM | hit rate 0.02% among 300,000 | AID 1875;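 active = lowest replicate activity score at least 50, where 100 means six control SD above control mean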;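 also: yeast exposed to compound for 9 h at 30 °C; higher score means more reporter readthrough which indicates perturbed polyadenylation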
CHT block conf: human CHT inhibition, confirmatory screen; shares compounds with CHT inh; CHT-expressing cells, choline membrane potential dye; LV-to-AA substituted CHT, HEK293 cells; CHT activity remaining % of control (stronger effect = lower value), % at 10 µM; hit rate 70% among 2,400; AID 493221;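 active = choline transporter activity left, mean of duplicates at 10 µM, below buffer-only control mean minus 3 SD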;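 also: depolarization triggered by choline at its EC90 following an EC20 pre-addition; 0% = hemicholinium-3 full block and 100% = buffer-only control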
HEK293 CHT ctr: activity in parental HEK293 cells lacking CHT. shares compounds with CHT inh. membrane potential dye, choline response; active = decrease or increase beyond buffer ±3SD. membrane potential ratio readout (active if shifted either direction beyond buffer ±3SD; no single direction) at 10 µM. hit rate 4% among 2,400;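 also: parental cells lack the transporter so any hit is non-specific; ratio is peak minus trough fluorescence over baseline after EC90 choline challenge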
Numbers without * were called inactive; i = inactive; / = no result given. Sampled rows, rich in hits. Any-hit rate of the full collection: about 2.6%.

SMILES | CHT inh | CHT PAM | T cruzi repl | PolyA inhibitor | CHT block conf | HEK293 CHT ctr
O=C(NCCNC(=O)c1ccccc1Cl)c1ccco1 | i | i | -11 | 11 | / | /
Cc1cccc(C)c1NS(=O)(=O)c1c(C(=O)N2CCCCC2)c(C)n(C)c1C | i | i | 5 | 1 | / | /
OCCOc1cccc(CN2CCC(CO)(CCOc3ccccc3)CC2)c1 | -10* | i | 4 | 1 | i | i
Cc1ccc(C(=O)CSc2nc(O)cc(=O)[nH]2)cc1C | i | i | -6 | -5 | / | /
COc1ccccc1-c1ccc(=O)n(CC(=O)NC2CCc3ccccc32)n1 (stereo not given) | -8.4* | i | -2 | -5 | i | i
CCCCN(CCCC)CCNC(=O)c1cn(C)c2ccc(S(=O)(=O)N(C)C3CCCCC3)cc2c1=O | -6.9* | i | 13 | 3 | 32%* | i
CCOC(=O)c1nc(NNC(=O)c2ccc([N+](=O)[O-])cc2)sc1C | -9.9* | i | 41 | -18 | 54%* | i
COc1ccc(C(=O)Nc2ccccc2C(=O)NCCCn2ccnc2)cc1 | / | / | 11 | 0 | / | /
Fc1ccc(-c2nc3c(-c4ccc(F)cc4)cnn3cc2CCN2CCOCC2)cc1 | -6.6* | i | 29 | 18 | 59%* | i
Cc1cc(N=Nc2ccccc2)c(NCC(O)C(O)C(O)CO)cc1C (stereo not given) | -11* | i | 4 | -9 | 30%* | i
CCNC(=O)C1(c2ccccc2)CCCC1 | -6.8* | i | -3 | 1 | i | i
CC(C)NC[C@@H](O)COc1cccc2ccccc12 | i | i | -4 | 19 | / | /
Cc1cc(O)ccc1NS(=O)(=O)c1ccc2c3c(cccc13)C(=O)N2 | -6.5* | i | -7 | -1 | 57%* | i
CC(NC(=O)c1ccc(F)cc1)c1ccc2c(c1)CCCC2 (stereo not given) | -6.2* | i | 11 | -25 | 41%* | i
CCN(CC)c1ccc2nc3ccccc3[n+](CC)c2c1 | i | i | 53 | 28 | / | /
NS(=O)(=O)c1ccc(CCNCc2cc(Cl)ccc2OCc2ccccc2)cc1 | -6.5* | i | -9 | -9 | 50%* | i
c1ccc(COC2CCCN(Cc3nc(Cc4ccccc4)no3)C2)cc1 (stereo not given) | i | i | 1 | 7 | / | /
O=C(COC(=O)Cc1cccs1)Nc1ccccc1Cl | -5.5* | i | -21 | 3 | i | i
COc1ccc(C(NC(C)=O)c2ccc3cccnc3c2O)c(OC)c1 (stereo not given) | i | i | 53 | -2 | / | /
COc1ccccc1C(=O)Nc1onc(C)c1C#N | -6.4* | i | -4 | -12 | i | i
CCN(CC)CCCn1c2c(c(SCC(=O)Nc3ccc(C)c(F)c3)nc1=O)CCC2 | i | i | 0 | -2 | / | /
CCOc1ccccc1CNCCNC(=O)c1nonc1N | i | i | -6 | -6 | / | /
CCCC[C@H](CN[C@@H](CNC)[C@H](C)CC)NCCC12CCC(CC1)C2 | i | i | 31 | -8 | / | /
O=C(Nc1ccc(S(=O)(=O)Nc2cnc3ccccc3n2)cc1)c1ccc(Cl)c([N+](=O)[O-])c1 | -6.1* | i | -8 | -7 | 60%* | i
C=Cn1cc[n+](CC(=O)C(C)(C)C)c1 | i | i | -17 | 7 | / | /
N#C/C(=N\Nc1cccc(Cl)c1)C(=O)c1ccccc1 | -5.2* | i | -8 | -35 | 66%* | i
COc1cccc(NC(=O)CN2CCN(c3ccccc3F)CC2)c1 | -5.9* | i | 5 | 11 | i | i
COc1cc2ccc3c(CCN(C)C)cc(OC)c(OC)c3c2cc1OC | i | i | 40 | 23 | / | /
CC(=O)Nc1ccc(S(=O)(=O)NC2=C(N3CCN(Cc4ccccc4)CC3)C(=O)c3ccccc3C2=O)cc1 | -6.2* | i | 1 | 3 | 41%* | 2.3*
